For orientation: Ki means a measure of affinity in units of concentration, obtained from inhibition or displacement. As a reminder, the EC50 is the concentration at which the effect is half-maximal. Usually IC50 stands for the concentration needed to halve the response being measured. What is called efflux ratio is the permeability from basolateral to apical divided by that in the opposite direction, in the common usage. By Papp B→A is commonly meant how fast a substance crosses the layer from the basolateral side. The bioavailability is dose-corrected exposure relative to a reference, in per cent. The clearance is the volume of plasma or blood freed of the substance per unit of time. A high value points to a high capacity for elimination.

Here are results for 18 compounds from ChEMBL document CHEMBL2417437, “A hit to lead discovery of novel N-methylated imidazolo-, pyrrolo-, and pyrazolo-pyrimidines as potent and selective mTOR inhibitors” (Bioorg Med Chem Lett, 2013).

For data set [1], the target named is T1, Phosphatidylinositol 4,5-bisphosphate 3-kinase catalytic subunit delta isoform (Homo sapiens, UniProt O00329).
T1 sequence (O00329 whole entry): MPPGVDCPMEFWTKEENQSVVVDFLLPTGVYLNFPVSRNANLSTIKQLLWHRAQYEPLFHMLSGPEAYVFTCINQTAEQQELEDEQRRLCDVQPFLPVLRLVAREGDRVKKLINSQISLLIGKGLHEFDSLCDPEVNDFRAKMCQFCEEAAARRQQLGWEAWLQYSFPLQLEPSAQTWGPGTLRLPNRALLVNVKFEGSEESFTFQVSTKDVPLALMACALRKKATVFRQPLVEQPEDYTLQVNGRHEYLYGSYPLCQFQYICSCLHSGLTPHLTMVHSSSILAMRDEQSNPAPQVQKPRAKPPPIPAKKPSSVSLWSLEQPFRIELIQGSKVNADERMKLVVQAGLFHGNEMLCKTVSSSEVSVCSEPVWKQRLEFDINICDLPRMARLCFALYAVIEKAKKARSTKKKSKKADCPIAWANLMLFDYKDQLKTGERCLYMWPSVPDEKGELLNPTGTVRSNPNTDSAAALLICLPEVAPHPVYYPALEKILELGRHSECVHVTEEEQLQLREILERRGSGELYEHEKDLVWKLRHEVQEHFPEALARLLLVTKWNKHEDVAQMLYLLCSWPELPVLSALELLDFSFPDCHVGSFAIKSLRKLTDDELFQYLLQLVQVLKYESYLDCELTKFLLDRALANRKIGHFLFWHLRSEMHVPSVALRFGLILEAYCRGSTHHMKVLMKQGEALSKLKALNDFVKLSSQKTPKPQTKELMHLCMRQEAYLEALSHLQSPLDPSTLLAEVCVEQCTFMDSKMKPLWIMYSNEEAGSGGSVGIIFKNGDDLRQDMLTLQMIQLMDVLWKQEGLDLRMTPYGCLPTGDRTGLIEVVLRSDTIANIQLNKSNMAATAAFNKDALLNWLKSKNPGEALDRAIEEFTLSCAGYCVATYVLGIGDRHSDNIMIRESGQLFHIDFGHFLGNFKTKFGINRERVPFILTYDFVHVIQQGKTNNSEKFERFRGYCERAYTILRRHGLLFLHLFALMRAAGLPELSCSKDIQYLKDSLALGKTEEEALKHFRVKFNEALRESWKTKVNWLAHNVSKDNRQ
As to the kind of experiment: Displacement of TAMRA-PIP3 from PI3Kdelta GRP-1 pleckstrin homology domain (unknown origin) assessed as formation of 3,4,5-inositoltriphosphate after 30 mins by fluorescence polarization assay.

Data set [2] addresses Phosphatidylinositol 4,5-bisphosphate 3-kinase catalytic subunit alpha isoform (Homo sapiens, UniProt P42336). Kind of data set: Displacement of TAMRA-PIP3 from PI3Kalpha GRP-1 pleckstrin homology domain (unknown origin) assessed as formation of 3,4,5-inositoltriphosphate after 30 mins by fluorescence polarization assay. A general note: In fluorescence polarisation assays a small probe gives low polarisation when free and higher when bound to something large.

The subject of data set [3] is PC-3. As to the kind of experiment: Antiproliferative activity against PTEN deficient human PC3 cells assessed as cell viability after 3 days by CellTiter-Glo assay. The class given is functional, cell-based. The following applies: PC-3, 72 h. Put shortly:
(§1)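 Three-day cell viability assay in PTEN-null NCI-PC3 prostate carcinoma cells and in MCF7 neo/HER2 cells, read as antiproliferative activity.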
(In general: ATP-based viability assays read luminescence as a measure of living cells.)

Data set [4] has as its system MCF7. Kind of data set: Antiproliferative activity against human MCF7 cells expressing neo/Her2 assessed as cell viability after 3 days by CellTiter-Glo assay. The class given is functional, cell-based. The following applies: MCF7, 72 h. Put shortly: as §1
Data set [5] addresses T2, Serine/threonine-protein kinase mTOR (Homo sapiens, UniProt P42345). Kind of data set: Inhibition of mTOR in PTEN deficient human PC3 cells assessed as inhibition of p70S6K phosphorylation. It is filed as cell-based, PC-3.
Data set [6] addresses T2, Serine/threonine-protein kinase mTOR. Kind of data set: Inhibition of mTOR in PTEN deficient human PC3 cells assessed as inhibition of Akt phosphorylation at Ser473. It is filed as cell-based, PC-3.
The target is the same in data set [7]. Kind of data set: Inhibition of human recombinant mTOR (1360-2549) expressed in insect cells assessed as phosphorylation of recombinant (GFP)-4-EBP1 after 30 mins by LanthaScreen FRET assay. For orientation: In TR-FRET formats the signal depends on donor and acceptor labels being close together.
Data set [8] can be described thus: Efflux ratio of apparent permeability in MDCK cells. It is filed as ADME, cell-based, Canis lupus familiaris. The following applies: dog.
Data set [9] in a line: Apparent permeability across basolateral to apical side in MDCK cells. The class given is ADME, cell-based, Canis lupus familiaris. Conditions: dog.
A short description of data set [10]: Oral bioavailability in mouse at 25 mg/kg. It is filed as ADME, organism-based. The following applies: in vivo. Put shortly: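 Mice were given a 25 mg/kg oral dose as a suspension in MCT. Bioavailability was reported as %F.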
Data set [11] is described as follows: Volume of distribution at steady state in iv dosed mouse. It is filed as ADME, organism-based. Conditions: in vivo, read-out: Vdss.
Data set [12] in a line: Plasma clearance in iv dosed mouse. The class given is ADME, organism-based.
In data set [13] the target is T2, Serine/threonine-protein kinase mTOR. As to the kind of experiment: Inhibition of mTOR (unknown origin).
Data set [14] is filed under the species Homo sapiens. Kind of data set: Selectivity ratio of IC50 for PI3Kalpha (unknown origin) to Ki for human recombinant mTOR (1360-2549). Summed up:
(§2)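 Ratio of two biochemical values. The PI3K IC50 (PI3Kα or PI3Kδ) comes from a fluorescence polarization kinase assay. The mTOR Ki comes from a LanthaScreen FRET assay on the recombinant mTOR kinase domain. Each value is from at least two separate determinations, with typical variation under 30%.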

Data set [15] is filed under the species Homo sapiens. Kind of data set: Selectivity ratio of IC50 for PI3Kdelta (unknown origin) to Ki for human recombinant mTOR (1360-2549). Summed up:
as §2

Phosphatidylinositol 4,5-bisphosphate 3-kinase catalytic subunit alpha isoform, sequence (P42336 whole entry, the tested form may be a part, canonical isoform): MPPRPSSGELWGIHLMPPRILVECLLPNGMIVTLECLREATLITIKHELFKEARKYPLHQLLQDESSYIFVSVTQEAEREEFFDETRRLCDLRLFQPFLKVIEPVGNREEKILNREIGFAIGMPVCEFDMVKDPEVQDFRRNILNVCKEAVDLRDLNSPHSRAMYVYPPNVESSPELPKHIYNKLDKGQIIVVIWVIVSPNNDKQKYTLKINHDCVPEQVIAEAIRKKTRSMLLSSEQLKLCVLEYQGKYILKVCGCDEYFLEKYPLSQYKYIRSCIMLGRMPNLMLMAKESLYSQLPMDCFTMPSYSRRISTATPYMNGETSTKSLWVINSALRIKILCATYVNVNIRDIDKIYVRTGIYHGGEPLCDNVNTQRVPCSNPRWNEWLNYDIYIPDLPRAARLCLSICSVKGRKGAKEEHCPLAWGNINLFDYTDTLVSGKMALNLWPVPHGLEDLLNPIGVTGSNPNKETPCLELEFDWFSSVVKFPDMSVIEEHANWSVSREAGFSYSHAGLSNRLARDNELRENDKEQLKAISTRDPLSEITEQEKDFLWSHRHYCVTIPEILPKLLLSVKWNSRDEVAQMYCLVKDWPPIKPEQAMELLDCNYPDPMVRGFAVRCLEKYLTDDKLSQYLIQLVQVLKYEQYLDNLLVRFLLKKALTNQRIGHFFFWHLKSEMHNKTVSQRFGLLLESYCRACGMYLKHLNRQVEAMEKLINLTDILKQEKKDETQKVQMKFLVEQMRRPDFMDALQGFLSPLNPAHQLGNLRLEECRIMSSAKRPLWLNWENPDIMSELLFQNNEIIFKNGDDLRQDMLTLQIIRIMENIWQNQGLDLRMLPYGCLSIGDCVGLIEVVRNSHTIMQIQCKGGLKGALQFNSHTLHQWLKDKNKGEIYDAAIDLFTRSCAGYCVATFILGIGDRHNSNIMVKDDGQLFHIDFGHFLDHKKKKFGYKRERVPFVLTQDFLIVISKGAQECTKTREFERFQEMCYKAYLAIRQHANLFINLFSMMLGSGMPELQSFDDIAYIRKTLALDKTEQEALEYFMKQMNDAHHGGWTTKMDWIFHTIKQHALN

With `CCNC(=O)Nc1ccc(-c2nc(N3CCOC[C@@H]3C)c3c(n2)nc(C(C)(C)O)n3C)cc1`, the Ki came to 7300 nM in data set [1] and 7000 nM in data set [2].

For `CCNC(=O)Nc1ccc(-c2nc(N3C[C@@H]4C[C@H]3CO4)c3c(cnn3C)n2)cc1`, the half-maximal effective concentration (EC50) in [3] is 2900 nM; in data set [4], 1700 nM. Besides, the IC50 in data set [5] stood at 270 nM; in [6], 340 nM. The inhibition constant (Ki) came out at 5150 nM in [1], 5140 nM in data set [2] and 28 nM in [7].

For `CCNC(=O)Nc1ccc(-c2nc(N3CCOCC3)c3c(ncn3C)n2)cc1`, in data set [7], the inhibition constant (Ki) came to 150 nM.

For `CCNC(=O)Nc1ccc(-c2nc(N3CCOC[C@@H]3CC)c3c(ccn3C)n2)cc1`, the concentration giving a half-maximal response (EC50) in data set [3] came to 280 nM; in data set [4], 420 nM. In addition, the IC50 came to 40 nM in data set [5] and 11 nM in [6]. In addition, the inhibitory constant (Ki) in data set [1] was greater than 10000 nM; in [2], greater than 10000 nM; in data set [7] it was 6 nM.

`CCNC(=O)Nc1ccc(-c2nc(N3CCOC[C@@H]3CC)c3c(cnn3C)n2)cc1`: the values for the concentration giving a half-maximal response (EC50) in data set [3] and in [4] were 130 nM and 260 nM, respectively. Moreover, the IC50 in data set [5] was 15 nM; in data set [6] it was 8 nM. Moreover, the inhibitory constant (Ki) in data set [1] was greater than 10000 nM; in data set [2] it was 3400 nM; in data set [7] it was 1 nM.

As to `CCNC(=O)Nc1ccc(-c2nc(N3CCOC[C@@H]3C)c3c(ccn3C)n2)cc1`, the concentration for a half-maximal effect (EC50) in [3] turned out to be 1900 nM; in [4], 9000 nM. In addition, the 50% inhibitory concentration (IC50) came to 110 nM in [5] and 77 nM in [6]. Besides, the inhibitory constant (Ki) in data set [1] was greater than 10000 nM; in data set [2] it was greater than 10000 nM; in data set [7] it was 19 nM.

`CCNC(=O)Nc1ccc(-c2nc(N3CCOC[C@@H]3C)c3c(cnn3C)n2)cc1`: the efflux ratio in data set [8] turned out to be 0.55. Moreover, the Papp B→A in [9] worked out at 8.6 ×10⁻⁶ cm/s. The compound further displayed a bioavailability in data set [10] of 4.4%. In addition, in data set [11], the Vd came out at 0.36 L/kg. This compound gave a clearance in data set [12] of 13 mL/min/kg. The EC50 in data set [3] was 420 nM; in data set [4], 760 nM. Further, the IC50 came to 47 nM in data set [5] and 8 nM in data set [6]. Besides, the inhibitory constant (Ki) in [1] is greater than 10000 nM; in data set [2], greater than 10000 nM; in [7], 8 nM.

Take `CC(C)(O)c1nc2c(N3CCOCC3)nc(-c3cnc(N)nc3)nc2n1CCO`: the Ki turned out to be 72 nM in data set [13], 4 nM in data set [1] and 2 nM in [2].

In the case of `CCNC(=O)Nc1ccc(-c2nc(N3CCOC[C@@H]3C)c3nc(C(C)(C)O)n(CCO)c3n2)cc1`, the inhibition constant (Ki) in data set [13] was determined as 9 nM; in data set [1], 160 nM; in data set [2], 190 nM; in data set [7], 9.5 nM.

Regarding `CCNC(=O)Nc1ccc(-c2nc(N3CCOC[C@@H]3CC)c3c(ncn3C)n2)cc1`, the figures for the concentration giving a half-maximal response (EC50) in data set [3] and in [4] were 737 nM and 518 nM, respectively. The IC50 in data set [5] is 153 nM; in data set [6], 69 nM; in data set [1], greater than 10000 nM; in data set [2] it was greater than 10000 nM. Also, the Ratio in [14] and in data set [15] was greater than 2600 each time.

Regarding `CCNC(=O)Nc1ccc(-c2nc(N3CCOC[C@@H]3C)c3c(ncn3CC)n2)cc1`, the Ki in [1] and in data set [2] was greater than 10000 nM throughout.

`CCNC(=O)Nc1ccc(-c2nc(N3CCOC[C@@H]3C)c3nc(C(C)(C)O)n(C)c3n2)cc1`: the Ki turned out to be 490 nM in data set [1], 390 nM in data set [2] and 7 nM in data set [7].

Consider `CCNC(=O)Nc1ccc(-c2nc(N3CCCOCC3)c3c(ncn3C)n2)cc1`, for which the IC50 in data set [5] amounted to 8900 nM; in data set [6] it was 7200 nM; in data set [1], 7300 nM; in [2], 6400 nM. Moreover, the Ratio in [14] was 53; in data set [15], 61.

Take `CCNC(=O)Nc1ccc(-c2nc(N3CCOC[C@@H]3CC)c3c(n2)c(C)nn3C)cc1`: the EC50 in data set [3] was determined as 86 nM; in data set [4], 160 nM. Besides, the figures for the concentration for half-maximal inhibition (IC50) in data set [5] and in [6] were 8 nM and 4 nM, respectively. In addition, the results for the inhibition constant (Ki) in data set [1] and in data set [2] were greater than 10000 nM and 5800 nM, respectively.

Turning to `CCNC(=O)Nc1ccc(-c2nc(N3CCOC[C@@H]3C)c3ncn(C)c3n2)cc1`, the Ki was 890 nM in [1], 370 nM in [2] and 12 nM in [7].

`CCNC(=O)Nc1ccc(-c2nc(N3CCOC[C@H]3C)c3c(ncn3C)n2)cc1`: the values for the IC50 in data set [1] and in [2] were 4000 nM and 5800 nM, respectively.

In the case of `CCNC(=O)Nc1ccc(-c2nc(N3CCOC[C@@H]3C)c3c(ncn3C)n2)cc1`, the concentration giving a half-maximal response (EC50) in data set [3] came to 290 nM; in data set [4] it was 1300 nM. Further, the Ki in data set [1] and in [2] was greater than 10000 nM throughout.

In the case of `CCNC(=O)Nc1ccc(-c2nc(N3CCOC[C@@H]3C)c3ncn(CC)c3n2)cc1`, the inhibition constant (Ki) was 630 nM in data set [1], 380 nM in [2] and 8 nM in [7].
